Test results: ChEMBL document CHEMBL3352384, “Synthesis and biological activity of new salicylanilide N,N-disubstituted carbamates and thiocarbamates” (Bioorg Med Chem, 2014)
Values after ≈ are worked out from the molar mass of the structure shown.

Tests used:
Mycobacterium avium [1] = experiment: Antimycobacterial activity against Isoniazid, rifampicin, ofloxacin and ethambutol-resistant Mycobacterium avium 330/88 assessed as complete growth inhibition after 21 days; format: functional; conditions: 330/88, 504 h
In short: (§1)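 M. tuberculosis 331/88 (H37Rv) inoculum diluted 10-3, M. avium 330/88 diluted 10-5. MIC is the lowest concentration giving complete growth inhibition. Isoniazid and p-aminosalicylic acid as references. Quadruplicate, repeated twice.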

Mycobacterium kansasii [2] = experiment: Antimycobacterial activity against Mycobacterium kansasii 235/80 assessed as complete growth inhibition after 7 days; format: functional; conditions: 235/80, 168 h
In short: (§2)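 Dilutions of M. kansasii inoculum were 10-4 for strain 235/80 and 10-5 for clinical isolate 6509/96. MIC was the lowest concentration giving complete growth inhibition, run in quadruplicate and repeated twice.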

Mycobacterium kansasii [3] = experiment: Antimycobacterial activity against Mycobacterium kansasii 235/80 assessed as complete growth inhibition after 14 days; format: functional; conditions: 235/80, 336 h; in short: as §2
Mycobacterium kansasii [4] = experiment: Antimycobacterial activity against Mycobacterium kansasii 235/80 assessed as complete growth inhibition after 21 days; format: functional; conditions: 235/80, 504 h; in short: as §2
Mycobacterium kansasii [5] = experiment: Antimycobacterial activity against clinical isolate Mycobacterium kansasii 6509/96 assessed as complete growth inhibition after 7 days; format: functional; conditions: 6509/96, 168 h; in short: as §2
Mycobacterium kansasii [6] = experiment: Antimycobacterial activity against clinical isolate Mycobacterium kansasii 6509/96 assessed as complete growth inhibition after 14 days; format: functional; conditions: 6509/96, 336 h; in short: as §2
Mycobacterium kansasii [7] = experiment: Antimycobacterial activity against clinical isolate Mycobacterium kansasii 6509/96 assessed as complete growth inhibition after 21 days; format: functional; conditions: 6509/96, 504 h; in short: as §2
[8] = Inhibition of Mycobacterium tuberculosis H37Rv isocitrate lyase assessed as glyoxylate phenyl hydrazone formation at 10 uM
HepG2 = experiment: Cytotoxicity against human HepG2 cells assessed as reduction in cell viability after 24 hrs by MTS assay; format: cell-based; conditions: HepG2, 24 h
In short: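 HepG2 hepatocellular carcinoma cells (passage 3–4) were grown in Eagle's MEM with 10% FBS, 1% L-glutamine and non-essential amino acids. Compounds were added from DMSO at eight concentrations in triplicate, with 10% DMSO as the 0% viability control. Viability was read by tetrazolium salt reduction (CellTiter 96 AQueous One). IC50 is the concentration reducing viability to 50% of control.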

[9] = Selectivity index, ratio of IC50 for human HepG2 cells to MIC for Mycobacterium tuberculosis H37Rv; format: toxicity, cell-based; conditions: read-out: Selectivity Index
In short: (§3)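 Selectivity index = HepG2 IC50 / MIC. HepG2 cells (passage 3–4) grown in Eagle's MEM with 10% FBS, L-glutamine and non-essential amino acids. Compounds added from DMSO, eight concentrations in triplicate, tetrazolium-reduction colorimetric read-out.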

[10] = tested on: Mycobacterium tuberculosis; experiment: Antimycobacterial activity against Mycobacterium tuberculosis H37Rv 331/88 assessed as complete growth inhibition after 14 days; format: functional; conditions: H37Rv 331/88, 336 h; in short: as §1
[11] = tested on: Mycobacterium tuberculosis; experiment: Antimycobacterial activity against Mycobacterium tuberculosis H37Rv 331/88 assessed as complete growth inhibition after 21 days; format: functional; conditions: H37Rv 331/88, 504 h; in short: as §1
Mycobacterium avium [12] = experiment: Antimycobacterial activity against Isoniazid, rifampicin, ofloxacin and ethambutol-resistant Mycobacterium avium 330/88 assessed as complete growth inhibition after 14 days; format: functional; conditions: 330/88, 336 h; in short: as §1
in vitro = conditions: human, HepG2 cells
Staphylococcus aureus [13] = experiment: Antimicrobial activity against Staphylococcus aureus CCM 4516/08 after 24 hrs by microdilution method; format: functional; conditions: CCM 4516/08, 24 h
In short: (§4)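 Mueller-Hinton broth microdilution; compounds dissolved in DMSO, final concentrations 500 to 0.49 µM. […] Benzylpenicillin and bacitracin as comparators. Each determination done twice.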

Staphylococcus aureus [14] = experiment: Antimicrobial activity against Staphylococcus aureus CCM 4516/08 after 48 hrs by microdilution method; format: functional; conditions: CCM 4516/08, 48 h; in short: as §4
Staphylococcus aureus [15] = experiment: Antimicrobial activity against methicillin-resistant Staphylococcus aureus H 5996/08 after 24 hrs by microdilution method; format: functional; conditions: H 5996/08, 24 h; in short: as §4
Staphylococcus aureus [16] = experiment: Antimicrobial activity against methicillin-resistant Staphylococcus aureus H 5996/08 after 48 hrs by microdilution method; format: functional; conditions: H 5996/08, 48 h; in short: as §4
[17] = tested on: Staphylococcus epidermidis; experiment: Antimicrobial activity against Staphylococcus epidermidis H 6966/08 after 24 hrs by microdilution method; format: functional; conditions: H 6966/08, 24 h
In short: (§5)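 Broth microdilution in Mueller-Hinton broth, compounds dissolved in DMSO, final concentrations 500 to 0.49 µM. Benzylpenicillin and bacitracin were run as comparators. MIC was taken as 95% (IC95) or greater growth reduction versus control. Each determination was done twice.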

[18] = tested on: Staphylococcus epidermidis; experiment: Antimicrobial activity against Staphylococcus epidermidis H 6966/08 after 48 hrs by microdilution method; format: functional; conditions: H 6966/08, 48 h; in short: as §5
Enterococcus sp. [19] = experiment: Antimicrobial activity against Enterococcus sp. J 14365/08 after 24 hrs by microdilution method; format: functional; conditions: J 14365/08, 24 h; in short: as §5
Enterococcus sp. [20] = experiment: Antimicrobial activity against Enterococcus sp. J 14365/08 after 48 hrs by microdilution method; format: functional; conditions: J 14365/08, 48 h; in short: as §5
[21] = tested on: Trichophyton mentagrophytes; experiment: Antimicrobial activity against Trichophyton mentagrophytes 445 after 72 hrs by microdilution method; format: functional; conditions: Trichophyton mentagrophytes, 445, 72 h
In short: (§6)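 Broth microdilution in RPMI 1640 with glutamine, with fluconazole and amphotericin B as references. For filamentous fungi, MIC is expressed as the IC50, i.e. the concentration giving 50% growth reduction versus control. Each determination was done twice.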

[22] = tested on: Trichophyton mentagrophytes; experiment: Antimicrobial activity against Trichophyton mentagrophytes 445 after 120 hrs by microdilution method; format: functional; conditions: Trichophyton mentagrophytes, 445, 120 h; in short: as §6
[23] = Selectivity index, ratio of IC50 for human HepG2 cells to MIC for atypical mycobacteria
In short: as §3, with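 “read-out. IC50 is the concentration reducing viability to 50% of control; 10% DMSO as 0% viability.” for “read-out.”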

[24] = Selectivity index, ratio of IC50 for human HepG2 cells to MIC for methicillin-resistant Staphylococcus aureus H 5996/08
In short: as §3, with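 “read-out. IC50 is the concentration reducing viability to 50% of control; 10% DMSO as 0% viability.” for “read-out.”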

[25] = Selectivity index, ratio of IC50 for human HepG2 cells to MIC for Trichophyton mentagrophytes 445

SMILES	MIC (Mycobacterium avium [1])	MIC (Mycobacterium kansasii [2])	MIC (Mycobacterium kansasii [3])	MIC (Mycobacterium kansasii [4])	MIC (Mycobacterium kansasii [5])	MIC (Mycobacterium kansasii [6])	MIC (Mycobacterium kansasii [7])	inhibition [8]	IC50 (HepG2)	selectivity ratio [9]	MIC [10]	MIC [11]	MIC (Mycobacterium avium [12])	MIC (Staphylococcus aureus [13])	MIC (Staphylococcus aureus [14])	MIC (Staphylococcus aureus [15])	MIC (Staphylococcus aureus [16])	MIC [17]	MIC [18]	MIC (Enterococcus sp. [19])	also measured
NNC(=O)c1ccncc1 [ISONIAZID]	> 250 µM	> 250 µM	> 250 µM	> 250 µM	2 µM (≈ 0.274 µg/mL)	4 µM (≈ 0.549 µg/mL)	4 µM (≈ 0.549 µg/mL)	0%	> 250 µM	> 250	0.5 µM (≈ 0.0686 µg/mL)	1 µM (≈ 0.137 µg/mL)	> 250 µM	–	–	–	–	–	–	–	selectivity ratio (in vitro): ≥ 31.3
CN(C)C(=S)Oc1ccc(Cl)cc1C(=O)Nc1ccc(Br)cc1	16 µM (≈ 6.62 µg/mL)	16 µM (≈ 6.62 µg/mL)	16 µM (≈ 6.62 µg/mL)	16 µM (≈ 6.62 µg/mL)	16 µM (≈ 6.62 µg/mL)	32 µM (≈ 13.2 µg/mL)	32 µM (≈ 13.2 µg/mL)	11%	85.6 µM	10.7	8 µM (≈ 3.31 µg/mL)	8 µM (≈ 3.31 µg/mL)	16 µM (≈ 6.62 µg/mL)	0.49 µM (≈ 0.203 µg/mL)	0.49 µM (≈ 0.203 µg/mL)	0.49 µM (≈ 0.203 µg/mL)	0.49 µM (≈ 0.203 µg/mL)	0.49 µM (≈ 0.203 µg/mL)	0.49 µM (≈ 0.203 µg/mL)	> 500 µM	MIC (Enterococcus sp. [20]): > 500 µM; MIC [21]: 1.95 µM (≈ 0.807 µg/mL); MIC [22]: 1.95 µM (≈ 0.807 µg/mL); Selectivity Index [23]: 2.7; Selectivity Index [24]: 174.8; Selectivity Index [25]: 843.9
CN(C)C(=S)Oc1ccc(Cl)cc1C(=O)Nc1ccc(F)cc1	32 µM (≈ 11.3 µg/mL)	16 µM (≈ 5.65 µg/mL)	32 µM (≈ 11.3 µg/mL)	32 µM (≈ 11.3 µg/mL)	16 µM (≈ 5.65 µg/mL)	32 µM (≈ 11.3 µg/mL)	32 µM (≈ 11.3 µg/mL)	7%	117 µM	7.3	8 µM (≈ 2.82 µg/mL)	16 µM (≈ 5.65 µg/mL)	32 µM (≈ 11.3 µg/mL)	15.6 µM (≈ 5.51 µg/mL)	31.2 µM (≈ 11 µg/mL)	31.2 µM (≈ 11 µg/mL)	31.2 µM (≈ 11 µg/mL)	31.2 µM (≈ 11 µg/mL)	31.2 µM (≈ 11 µg/mL)	> 500 µM	MIC (Enterococcus sp. [20]): > 500 µM; MIC [21]: 7.81 µM (≈ 2.76 µg/mL); MIC [22]: 7.81 µM (≈ 2.76 µg/mL); Selectivity Index [23]: 3.7; Selectivity Index [24]: 3.7; Selectivity Index [25]: 15
CN(C)C(=S)Oc1ccc(Cl)cc1C(=O)Nc1ccc(Cl)cc1	16 µM (≈ 5.91 µg/mL)	8 µM (≈ 2.95 µg/mL)	16 µM (≈ 5.91 µg/mL)	16 µM (≈ 5.91 µg/mL)	16 µM (≈ 5.91 µg/mL)	16 µM (≈ 5.91 µg/mL)	16 µM (≈ 5.91 µg/mL)	6%	83.5 µM	10.4	4 µM (≈ 1.48 µg/mL)	8 µM (≈ 2.95 µg/mL)	16 µM (≈ 5.91 µg/mL)	3.9 µM (≈ 1.44 µg/mL)	7.81 µM (≈ 2.88 µg/mL)	3.9 µM (≈ 1.44 µg/mL)	7.81 µM (≈ 2.88 µg/mL)	7.81 µM (≈ 2.88 µg/mL)	31.2 µM (≈ 11.5 µg/mL)	125 µM (≈ 46.2 µg/mL)	MIC (Enterococcus sp. [20]): > 125 µM; MIC [21]: 1.95 µM (≈ 0.72 µg/mL); MIC [22]: 1.95 µM (≈ 0.72 µg/mL); Selectivity Index [23]: 5.2; Selectivity Index [24]: 21.4; Selectivity Index [25]: 442.8
CN(C)C(=O)Oc1ccc(Cl)cc1C(=O)Nc1ccc(Cl)cc1	62.5 µM (≈ 22.1 µg/mL)	62.5 µM (≈ 22.1 µg/mL)	62.5 µM (≈ 22.1 µg/mL)	62.5 µM (≈ 22.1 µg/mL)	62.5 µM (≈ 22.1 µg/mL)	125 µM (≈ 44.2 µg/mL)	125 µM (≈ 44.2 µg/mL)	6%	189 µM	11.8	16 µM (≈ 5.65 µg/mL)	16 µM (≈ 5.65 µg/mL)	62.5 µM (≈ 22.1 µg/mL)	62.5 µM (≈ 22.1 µg/mL)	125 µM (≈ 44.2 µg/mL)	62.5 µM (≈ 22.1 µg/mL)	125 µM (≈ 44.2 µg/mL)	125 µM (≈ 44.2 µg/mL)	125 µM (≈ 44.2 µg/mL)	125 µM (≈ 44.2 µg/mL)	MIC (Enterococcus sp. [20]): > 125 µM; MIC [21]: 31.2 µM (≈ 11 µg/mL); MIC [22]: 31.2 µM (≈ 11 µg/mL); Selectivity Index [23]: 1.5; Selectivity Index [24]: 1.5; Selectivity Index [25]: 6
